From ChEMBL document CHEMBL1123325, “Isomer-dependent cytostatic activity of bis(1-aziridinyl)cyclophosphazenes” (1986)

Tests used:
Format in all cases: functional
L5178Y = experiment: In vitro lowest active dose (LAD) in L5178Y mouse lymphoma cells
L1210 [1] = experiment: In vitro inhibition dose (cytostatic activity) in L1210 mouse leukemia cells
Mus musculus [2] = experiment: Tested for percent median survival time of drug-treated mice over that of untreated control mice at dose of 40 mg/kg
Outline: (§1)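 10^5 L1210 leukemia cells from in vitro suspension culture were injected into male (BALB/c × DBA/2)F1 (CDF1) mice as intraperitoneal leukemia. Dosing began 24 h later, with 5 mice per dose and 10 untreated controls. Survival times were recorded. The value is the median survival time of treated mice as a percent of untreated controls (T/C%), with 60-day long-term survivors noted.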

L1210 [3] = experiment: Tested in vivo for 50% lethal dose in L1210 mouse leukemia cells
Mus musculus [4] = experiment: Compound was tested for percent median survival time of drug-treated mice over that of untreated control mice at dose of 20 mg/kg; outline: as §1
Mus musculus [5] = experiment: Compound was tested for percent median survival time of drug-treated mice over that of untreated control mice at dose of 300 mg/kg; outline: as §1
Mus musculus [6] = experiment: Compound was tested for percent median survival time of drug-treated mice over that of untreated control mice at dose of 350 mg/kg; outline: as §1
Mus musculus [7] = experiment: Compound was tested for percent median survival time of drug-treated mice over that of untreated control mice at dose of 90 mg/kg; outline: as §1
Mus musculus [8] = experiment: Compound was tested for percent median survival time of drug-treated mice over that of untreated control mice at dose of 110 mg/kg; outline: as §1
Mus musculus [9] = experiment: Compound was tested for percent median survival time of drug-treated mice over that of untreated control mice at dose of 35 mg/kg; outline: as §1
Mus musculus [10] = experiment: Compound was tested for percent median survival time of drug-treated mice over that of untreated control mice at dose of 180 mg/kg; outline: as §1
Mus musculus [11] = experiment: Compound was tested for percent median survival time of drug-treated mice over that of untreated control mice at dose of 140 mg/kg; outline: as §1
Mus musculus [12] = experiment: Compound was tested for percent median survival time of drug-treated mice over that of untreated control mice at dose of 70 mg/kg; outline: as §1
Mus musculus [13] = experiment: Compound was tested for percent median survival time of drug-treated mice over that of untreated control mice at dose of 100 mg/kg; outline: as §1
Mus musculus [14] = experiment: Compound was tested for percent median survival time of drug-treated mice over that of untreated control mice at dose of 60 mg/kg; outline: as §1
Mus musculus [15] = experiment: Compound was tested for percent median survival time of drug-treated mice over that of untreated control mice at dose of 50 mg/kg; outline: as §1
Mus musculus [16] = experiment: Compound was tested for percent median survival time of drug-treated mice over that of untreated control mice at dose of 30 mg/kg; outline: as §1
Mus musculus [17] = experiment: Compound was tested for percent median survival time of drug-treated mice over that of untreated control mice at dose of 80 mg/kg; outline: as §1
Mus musculus [18] = experiment: Compound was tested for percent median survival time of drug-treated mice over that of untreated control mice at dose of 900 mg/kg; outline: as §1
Mus musculus [19] = experiment: Compound was tested for percent median survival time of drug-treated mice over that of untreated control mice at dose of 600 mg/kg; outline: as §1
Mus musculus [20] = experiment: Compound was tested for percent median survival time of drug-treated mice over that of untreated control mice at dose of 175 mg/kg; outline: as §1
Mus musculus [21] = experiment: Tested for percent median survival time of drug-treated mice over that of untreated control mice at dose of 200 mg/kg; outline: as §1
Mus musculus [22] = experiment: Compound was tested for percent median survival time of drug-treated mice over that of untreated control mice at dose of 160 mg/kg; outline: as §1
Mus musculus [23] = experiment: Compound was tested for percent median survival time of drug-treated mice over that of untreated control mice at dose of 150 mg/kg; outline: as §1
Mus musculus [24] = experiment: Compound was tested for percent median survival time of drug-treated mice over that of untreated control mice at dose of 120 mg/kg; outline: as §1
Mus musculus [25] = experiment: Compound was tested for percent median survival time of drug-treated mice over that of untreated control mice at dose of 400 mg/kg; outline: as §1
Mus musculus [26] = experiment: Compound was tested for percent median survival time of drug-treated mice over that of untreated control mice at dose of 800 mg/kg; outline: as §1

Row | Compound | LAD (L5178Y) | ID50 (L1210 [1]) | LD50 (L1210 [3]) | other results
1 | CN(C)P1(N(C)C)=NP(N(C)C)(N(C)C)=NP(N2CC2)(N2CC2)=N1 | 2e-05 M l-1 | 1.95e-05 M l-1 |  | 
2 | C1CN1P1(N2CC2)=NP(N2CC2)(N2CC2)=NP(N2CC2)(N2CC2)=N1 |  | 2e-06 M l-1 | 50 mg/kg | T/C (Mus musculus [2]): 163%; T/C (Mus musculus [4]): 200%
3 | C1CN(P2(N3CCOCC3)=NP(N3CC3)(N3CC3)=NP(N3CC3)(N3CC3)=N2)CCO1 |  | 5.8e-06 M l-1 | 400 mg/kg | T/C (Mus musculus [5]): 175%; T/C (Mus musculus [6]): 200%
4 | C1CCN([P@@]2(N3CC3)=NP(N3CC3)(N3CC3)=N[P@@](N3CCCCC3)(N3CC3)=N2)CC1 |  | 2.1e-06 M l-1 | 140 mg/kg | T/C (Mus musculus [7]): 167%; T/C (Mus musculus [8]): 189%
5 | C1CCN(P2(N3CCCC3)=N[P@@](N3CCCC3)(N3CC3)=N[P@](N3CCCC3)(N3CC3)=N2)C1 | 1e-06 M l-1 | 4.8e-06 M l-1 |  | 
6 | CNP1(N2CC2)=NP(N2CC2)(N2CC2)=NP(N2CC2)(N2CC2)=N1 (configuration not stated) |  | 1.2e-06 M l-1 | 45 mg/kg | T/C (Mus musculus [2]): 188%; T/C (Mus musculus [9]): 188%
7 | CNP1(NC)=N[P@](NC)(N2CC2)=NP(NC)(NC)=N[P@@](NC)(N2CC2)=N1 | 5e-07 M l-1 | 4.6e-06 M l-1 | 200 mg/kg | T/C (Mus musculus [10]): 311%; T/C (Mus musculus [11]): 333%; T/C (Mus musculus [12]): 289%; T/C (Mus musculus [13]): 244%
8 | CNP1(NC)=NP(NC)(NC)=NP(N2CC2)(N2CC2)=NP(NC)(NC)=N1 | 1.8e-05 M l-1 | 6.5e-06 M l-1 |  | 
9 | CN(C)P1(N(C)C)=NP(N(C)C)(N(C)C)=NP(N2CC2)(N2CC2)=NP(N(C)C)(N(C)C)=N1 | 2e-06 M l-1 | 1.19e-05 M l-1 |  | 
10 | C1CCN(P2(N3CC3)=NP(N3CC3)(N3CC3)=NP(N3CC3)(N3CC3)=N2)CC1 (configuration not stated) |  | 1.5e-06 M l-1 | 80 mg/kg | T/C (Mus musculus [14]): 175%; T/C (Mus musculus [12]): 213%
11 | C1CN(P2(N3CCOCC3)=NP(N3CCOCC3)(N3CCOCC3)=NP(N3CC3)(N3CC3)=N2)CCO1 | 0.00012 M l-1 | 0.00013 M l-1 |  | 
12 | CNP1(NC)=NP(NC)(NC)=NP(NC)(N2CC2)=NP(NC)(NC)=N1 (configuration not stated) | 0.00015 M l-1 | 5.69e-05 M l-1 |  | 
13 | CNP1(NC)=N[P@@](NC)(N2CC2)=N[P@](NC)(N2CC2)=N1 | 1e-06 M l-1 | 3.3e-06 M l-1 | 50 mg/kg | T/C (Mus musculus [2]): 222%; T/C (Mus musculus [15]): 289%; T/C (Mus musculus [16]): 200%
14 | CNP1(NC)=N[P@](NC)(N2CC2)=N[P@](NC)(N2CC2)=N1 | 1e-06 M l-1 | 5e-06 M l-1 | 70 mg/kg | T/C (Mus musculus [14]): 275%; T/C (Mus musculus [2]): 250%; T/C (Mus musculus [17]): 175%
15 | C1CN(P2(N3CCOCC3)=N[P@](N3CCOCC3)(N3CC3)=N[P@](N3CCOCC3)(N3CC3)=N2)CCO1 | 6e-05 M l-1 | 3.35e-05 M l-1 |  | 
16 | CN(C)P1(N(C)C)=N[P@@](N(C)C)(N2CC2)=N[P@](N(C)C)(N2CC2)=N1 | 5e-07 M l-1 | 2.9e-06 M l-1 |  | 
17 | CN(C)P1(N(C)C)=NP(N(C)C)(N(C)C)=NP(N(C)C)(N2CC2)=NP(N(C)C)(N(C)C)=N1 (configuration not stated) | 6.4e-05 M l-1 | 1.21e-05 M l-1 |  | 
18 | CNP1(NC)=NP(NC)(NC)=NP(NC)(N2CC2)=N1 (configuration not stated) | 0.0002 M l-1 | >0.00025 M l-1 | 800 mg/kg | T/C (Mus musculus [18]): 225%; T/C (Mus musculus [19]): 175%
19 | O=S1(N2CC2)=NP(N2CC2)(N2CC2)=NP(N2CC2)(N2CC2)=N1 (configuration not stated) |  | 1.06e-05 M l-1 | 250 mg/kg | T/C (Mus musculus [20]): 188%; T/C (Mus musculus [21]): 163%

Row | Compound | LAD (L5178Y) | ID50 (L1210 [1]) | LD50 (L1210 [3]) | other results
20 | C1CCN(P2(N3CCCC3)=N[P@](N3CCCC3)(N3CC3)=N[P@](N3CCCC3)(N3CC3)=N2)C1 | 1e-06 M l-1 | 6.7e-06 M l-1 |  | 
21 | CN(C)P1(N(C)C)=N[P@](N(C)C)(N2CC2)=N[P@](N(C)C)(N2CC2)=N1 | 5e-07 M l-1 | 7.3e-06 M l-1 |  | 
22 | C1CN([P@@]2(N3CC3)=NP(N3CC3)(N3CC3)=N[P@@](N3CCOCC3)(N3CC3)=N2)CCO1 |  | 4.7e-06 M l-1 | 250 mg/kg | T/C (Mus musculus [22]): 213%; T/C (Mus musculus [21]): 200%
23 | C1CN(P2(N3CCOCC3)=N[P@](N3CCOCC3)(N3CC3)=N[P@@](N3CCOCC3)(N3CC3)=N2)CCO1 | 3e-05 M l-1 | 2.47e-05 M l-1 | 800 mg/kg | T/C (Mus musculus [18]): 163%; T/C (Mus musculus [19]): 163%
24 | CN(C)P1(N(C)C)=N[P@](N(C)C)(N2CC2)=NP(N(C)C)(N(C)C)=N[P@](N(C)C)(N2CC2)=N1 | 4e-06 M l-1 | 5.5e-06 M l-1 |  | 
25 | CN(C)P1(N(C)C)=NP(N(C)C)(N(C)C)=NP(N(C)C)(N2CC2)=N1 (configuration not stated) | >0.0003 M l-1 | >0.00025 M l-1 |  | 
26 | CCOC(=O)CNP1(NCC(=O)OCC)=NP(N2CC2)(N2CC2)=NP(N2CC2)(N2CC2)=N1 |  | 7.2e-06 M l-1 | 170 mg/kg | T/C (Mus musculus [23]): <100%; T/C (Mus musculus [24]): 125%
27 | C1CCN(P2(N3CCCC3)=NP(N3CCCC3)(N3CCCC3)=NP(N3CCCC3)(N3CC3)=N2)C1 (configuration not stated) | 1.2e-05 M l-1 | 4.43e-05 M l-1 |  | 
28 | C1CCN(P2(N3CCCC3)=NP(N3CCCC3)(N3CCCC3)=NP(N3CC3)(N3CC3)=N2)C1 | 4e-06 M l-1 | 1.86e-05 M l-1 |  | 
29 | C1CCN(P2(N3CCCCC3)=NP(N3CC3)(N3CC3)=NP(N3CC3)(N3CC3)=N2)CC1 |  | 3.6e-06 M l-1 | 250 mg/kg | T/C (Mus musculus [21]): 156%
30 | CNP1(NC)=N[P@@](NC)(N2CC2)=NP(NC)(NC)=N[P@@](NC)(N2CC2)=N1 | 5e-07 M l-1 | 4.6e-06 M l-1 | 200 mg/kg | T/C (Mus musculus [23]): 200%; T/C (Mus musculus [21]): 213%
31 | CN(C)P1(N(C)C)=N[P@](N(C)C)(N2CC2)=NP(N(C)C)(N(C)C)=N[P@@](N(C)C)(N2CC2)=N1 | 1e-06 M l-1 | 7.5e-06 M l-1 | 150 mg/kg | T/C (Mus musculus [22]): <100%; T/C (Mus musculus [24]): 125%
32 | C1CN(P2(N3CCOCC3)=NP(N3CCOCC3)(N3CCOCC3)=NP(N3CCOCC3)(N3CC3)=N2)CCO1 (configuration not stated) | >0.0003 M l-1 | >0.00025 M l-1 |  | 
33 | CN[P@@]1(N)=NP(N2CC2)(N2CC2)=N[P@](N)(NC)=N1 | 8e-06 M l-1 | 5.05e-05 M l-1 |  | 
34 | CNP1(NC)=NP(NC)(NC)=N[P@@](NC)(N2CC2)=N[P@](NC)(N2CC2)=N1 | 2e-06 M l-1 | 1.8e-06 M l-1 | 100 mg/kg | T/C (Mus musculus [14]): 275%; T/C (Mus musculus [2]): 238%; T/C (Mus musculus [17]): 263%; T/C (Mus musculus [13]): 213%
35 | C1CCN(P2(N3CCCC3)=NP(N3CC3)(N3CC3)=NP(N3CC3)(N3CC3)=N2)C1 |  | 2.7e-06 M l-1 | 220 mg/kg | T/C (Mus musculus [22]): 178%; T/C (Mus musculus [21]): 211%
36 | CN(C)P1(N(C)C)=NP(N(C)C)(N(C)C)=N[P@@](N(C)C)(N2CC2)=N[P@](N(C)C)(N2CC2)=N1 | 2e-06 M l-1 | 6.6e-06 M l-1 |  | 
37 | CNP1(NC)=NP(NC)(NC)=NP(N2CC2)(N2CC2)=N1 | 8e-06 M l-1 | 2.78e-05 M l-1 | 600 mg/kg | T/C (Mus musculus [25]): 163%; T/C (Mus musculus [26]): 188%; T/C (Mus musculus [19]): 150%
